In ChEMBL document CHEMBL3580587, “Design of Pyridopyrazine-1,6-dione γ-Secretase Modulators that Align Potency, MDR Efflux Ratio, and Metabolic Stability” (ACS Med Chem Lett, 2015):

Tested on: not listed separately
Experiment: Apparent intrinsic clearance in human liver microsomes
Type: ADME
Conditions: read-out: CLH(app)

**Q.** Which CLint scaled does the source give for `Cc1cn(-c2ccc3n(c2=O)CCN(CCOc2ccccc2C(C)(C)C)C3=O)cn1` here?
**A.** 95.7 mL/min/kg

**Q.** With `Cc1cn(-c2ccc3n(c2=O)CCN(CCOc2cccc4ccc(F)cc24)C3=O)cn1` as the molecule, how does the CLint scaled read?
**A.** 8.1 mL/min/kg

Tested on: MDR1 (human)
Experiment: Efflux ratio of apparent permeability from basolateral to apical over apical to basolateral side in MDCK cells expressing human MDR1 at 2 uM after 5 hrs by transwell assay
Type: ADME, cell-based, Canis lupus familiaris
Conditions: dog
Procedure, shortened: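 MDR1/MDCK assay using MDCK cells transfected with the human P-glycoprotein gene; efflux ratio reported.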

**Q.** Which efflux ratio at 5 h, 2 µM does the source give for `Cc1cn(-c2ccc3n(c2=O)CCN(CCOc2ccccc2C(C)(C)C)C3=O)cn1` here?
**A.** 1.7

Target: Gamma-secretase
Experiment: Modulation of human gamma secretase overexpressed in CHO cells co-expressing wild type human APP assessed as inhibition of amyloid beta-42 production after 24 hrs by ELISA
Type: cell-based
Conditions: not given
Procedure, shortened: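 Whole-cell assay in CHO cells expressing wild-type APP; Aβ42 IC50 reported as geometric mean of at least two experiments.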

**Q.** With `Cc1cn(-c2ccc3n(c2=O)CCN(CCOc2ccccc2C2CCC2)C3=O)cn1` as the molecule, how does the IC50 read?
**A.** 73 nM

**Q.** With `Cc1cn(-c2ccc3n(c2=O)CCN(CCOc2ccc(F)cc2[C@@H](C)C(F)(F)F)C3=O)cn1` as the molecule, how does the IC50 read?
**A.** 20 nM

**Q.** For `Cc1cn(-c2ccc3n(c2=O)CCN(CCOc2ccccc2-c2csc(C(F)(F)F)n2)C3=O)cn1`, which IC50 is on record?
**A.** 18 nM

**Q.** Which IC50 does the source give for `Cc1cn(-c2ccc3n(c2=O)CCN(CCOc2ccccc2C(C)(C)C)C3=O)cn1` here?
**A.** 128 nM

**Q.** For `Cc1cn(-c2ccc3n(c2=O)CCN(CCOc2ccc(F)cc2C(C)(C)C(F)(F)F)C3=O)cn1`, which IC50 is on record?
**A.** 30 nM

**Q.** Which IC50 does the source give for `Cc1cn(-c2ccc3n(c2=O)CCN(CCOc2ccccc2-c2cc(C(F)(F)F)no2)C3=O)cn1` here?
**A.** 17 nM

**Q.** With `Cc1cn(-c2ccc3n(c2=O)CCN(CCOc2ccccc2-c2cc(C(F)F)no2)C3=O)cn1` as the molecule, how does the IC50 read?
**A.** 72 nM

**Q.** With `Cc1cn(-c2ccc3n(c2=O)CCN(CCOc2ccccc2-c2csc(C)n2)C3=O)cn1` as the molecule, how does the IC50 read?
**A.** 302 nM

**Q.** With `Cc1cn(-c2ccc3n(c2=O)CCN([C@@H](C)COc2ccc(F)cc2[C@@H](C)C(F)(F)F)C3=O)cn1` as the molecule, how does the IC50 read?
**A.** 6 nM

**Q.** For `Cc1cn(-c2ccc3n(c2=O)CCN(CCOc2ccc(F)c4nc(C(F)(F)F)sc24)C3=O)cn1`, which IC50 is on record?
**A.** 25 nM

**Q.** With `Cc1cn(-c2ccc3n(c2=O)CCN(CCOc2ccccc2-c2cc(C)ns2)C3=O)cn1` as the molecule, how does the IC50 read?
**A.** 104 nM

**Q.** Which IC50 does the source give for `Cc1cn(-c2ccc3n(c2=O)CCN(CCOc2ccc(F)cc2C2CC(F)(F)C2)C3=O)cn1` here?
**A.** 59 nM

**Q.** Which IC50 does the source give for `Cc1cn(-c2ccc3n(c2=O)CCN(CCOc2ccc(F)cc2[C@H](C)C(F)(F)F)C3=O)cn1` here?
**A.** 85 nM
